Data set [1] deals with Fruit. Nature of the data set: Drug residues in Citrus sinensis cvs. Valencia late (Valencia oranges) at 400 mg/L treated for 1 min at 40 degC postharvest measured after 10 days of storage at 17 degC by GC analysis. The class given is ADME. An outline of the steps: (§1)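 'Valencia' oranges were dipped 1 min in TBZ at 600 mg/L (20 °C, ±0.5, 1 or 2% wt/vol SBC), 400 mg/L (40 °C, ±SBC) or 200 mg/L (50 °C, alone), then air-dried. They were sampled at 0, 10 and 20 days at 17 °C. Peel of five fruit was frozen, and 5 g of homogenate was extracted with ethyl acetate/hexane (1/1) plus NaCl. The extract was dried under N2, taken up in acetone and analysed by GC. Results are mg/kg on a whole-fruit basis.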

The test system of data set [2] is Penicillium digitatum. Nature of the data set: Fungicidal activity against TBZ-sensitive Penicillium digitatum infected Nova mandarins assessed as postharvest green mold incidence at 400 mg/L treated for 1 min at 40 degC at 20 hr after fungal conidial inoculation measured after 5 days of storage at 20 degC in presence of 1% SBC (water Rvb = 93.3%). The class given is functional. The procedure, abridged:
(§2)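 Fruit were surface-disinfected in 1 g/L hypochlorite for 30 s, rinsed, dried, then wounded twice equatorially (2 mm × 2 mm rod). Inoculation was a 1 min dip in P. digitatum conidia, 1 × 10^5 conidia/mL final. Fruit were held 20 h at 20 °C and 90% RH, dipped 1 min (SBC wt/vol), and air-dried. Storage was 20 °C, 90% RH. Decay incidence (% fruit with lesions) was scored at 5 d for mandarins and 7 d for oranges. Three replicates of 40 fruit were used; arcsin-transformed data were compared by LSD, p ≤ 0.05.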

For data set [3], the system named is Penicillium digitatum. Nature of the data set: Fungicidal activity against TBZ-sensitive Penicillium digitatum infected Nova mandarins assessed as postharvest green mold incidence at 200 mg/L treated for 1 min at 50 degC at 20 hr after fungal conidial inoculation measured after 5 days of storage at 20 degC (water Rvb = 98.3%). The class given is functional. The procedure, abridged: as §2

The test system of data set [4] is Penicillium digitatum. Nature of the data set: Fungicidal activity against TBZ-sensitive Penicillium digitatum infected Valencia oranges assessed as postharvest green mold incidence at 400 mg/L treated for 1 min at 40 degC at 20 hr after fungal conidial inoculation measured after 7 days of storage at 20 degC in presence of 0.5% SBC (water Rvb = 42.5%). The class given is functional. An outline of the steps: as §2

Data set [5] relates to Cuticular wax. Nature of the data set: Drug residues in Citrus sinensis cvs. Salustiana (Salustiana oranges) cuticular wax at 600 mg/L treated for 1 min at 50 degC postharvest measured after overnight incubation at 17 degC by GC analysis. The format is ADME. The procedure, abridged:
(§3)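 'Salustiana' oranges were washed with water and air-dried. They were dipped 1 or 3 min in TBZ 600 mg/L at 20 or 50 °C, or 1 min in TBZ 600 mg/L plus 2% SBC at 20 °C, then dried overnight at 17 °C in the dark. Surface residue was taken by water extraction and wax residue by chloroform extraction. Inner residue was measured in fruit after both extractions. Extracts were dried under N2, taken up in acetone and analysed by GC. Values are mg/kg on a whole-fruit basis.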

Data set [6] deals with Penicillium digitatum. Nature of the data set: Fungicidal activity against TBZ-sensitive Penicillium digitatum infected Nova mandarins assessed as postharvest green mold incidence at 400 mg/L treated for 1 min at 40 degC at 20 hr after fungal conidial inoculation measured after 5 days of storage at 20 degC in presence of 0.5% SBC (water Rvb = 100%). The format is functional. An outline of the steps:
as §2

For data set [7], the system named is Penicillium digitatum. Nature of the data set: Fungicidal activity against Penicillium digitatum infected Valenica oranges assessed as fruit weight loss at 200 mg/L treated for 1 min at 50 degC postharvest at 20 hr after fungal conidial inoculation measured after 14 days of storage at 17 degC (water Rvb = 6.18%). The format is functional.
Data set [8] concerns Penicillium digitatum. Nature of the data set: Fungicidal activity against Penicillium digitatum infected Valenica oranges assessed as fruit weight loss at 600 mg/L treated for 1 min at 20 degC postharvest at 20 hr after fungal conidial inoculation measured after 14 days of storage at 17 degC in presence of 1% SBC (water Rvb = 7.65%). The format is functional.
Data set [9] relates to Penicillium digitatum. Nature of the data set: Fungicidal activity against TBZ-resistant Penicillium digitatum infected Nova mandarins assessed as postharvest green mold incidence at 600 mg/L treated for 1 min at 20 degC at 20 hr after fungal conidial inoculation measured after 5 days of storage at 20 degC in presence of 0.5% SBC (water Rvb = 86.7%). The class given is functional.

Data set [10] has as its system Penicillium digitatum. Nature of the data set: Fungicidal activity against Penicillium digitatum infected Valenica oranges assessed as fruit weight loss at 600 mg/L treated for 1 min at 20 degC postharvest at 20 hr after fungal conidial inoculation measured after 21 days of storage at 17 degC (water Rvb = 7.98%). The format is functional.
The test system of data set [11] is Penicillium digitatum. Nature of the data set: Fungicidal activity against Penicillium digitatum infected Valenica oranges assessed as fruit weight loss at 600 mg/L treated for 1 min at 20 degC postharvest at 20 hr after fungal conidial inoculation measured after 21 days of storage at 17 degC in presence of 0.5% SBC (water Rvb = 10.79%). The format is functional.

Data set [12] has as its system Fruit surface. Nature of the data set: Drug residues on Citrus sinensis cvs. Salustiana (Salustiana oranges) fruit surface at 600 mg/L treated for 3 min at 20 degC postharvest measured after overnight incubation at 17 degC by GC analysis. The format is ADME. The settings on record: 0.05 h. The procedure, abridged:
as §3

Data set [13] has as its system Penicillium digitatum. Nature of the data set: Fungicidal activity against TBZ-resistant Penicillium digitatum infected Valencia oranges assessed as postharvest green mold incidence at 400 mg/L treated for 1 min at 40 degC at 20 hr after fungal conidial inoculation measured after 7 days of storage at 20 degC (water Rvb = 90.0%). The class given is functional.
The test system of data set [14] is Penicillium digitatum. Nature of the data set: Fungicidal activity against Penicillium digitatum infected Valenica oranges assessed as fruit weight loss at 400 mg/L treated for 1 min at 40 degC postharvest at 20 hr after fungal conidial inoculation measured after 14 days of storage at 17 degC in presence of 2% SBC (water Rvb = 9.20%). The class given is functional.

Data set [15] relates to Fruit. Nature of the data set: Drug residues in Citrus sinensis cvs. Valencia late (Valencia oranges) at 600 mg/L treated for 1 min at 20 degC postharvest measured after 10 days of storage at 17 degC by GC analysis. The format is ADME. The procedure, abridged:
as §1

The subject of data set [16] is Fruit. Nature of the data set: Drug residues in Citrus sinensis cvs. Valencia late (Valencia oranges) at 600 mg/L treated for 1 min at 20 degC postharvest measured after 20 days of storage at 17 degC in presence of 0.5% SBC by GC analysis. The class given is ADME. An outline of the steps:
as §1

The test system of data set [17] is Fruit. Nature of the data set: Total drug residues in Citrus sinensis cvs. Salustiana (Salustiana oranges) fruit at 600 mg/L treated for 1 min at 20 degC postharvest measured after overnight incubation at 17 degC in presence of 2% SBC by GC analysis. The format is ADME. The procedure, abridged: (§4)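 'Salustiana' oranges were water-washed, dried, dipped, then dried overnight at 17 °C in the dark. Unextracted fruit were used for total residues. Peel from five oranges was frozen at -18 °C. 5 g homogenized peel was extracted with 10 mL ethyl acetate/hexane (1/1) plus 2 g NaCl, shaken 30 min, then 1 mL of organic layer was dried under N2, redissolved in acetone, and run by GC without cleanup. Results are on a whole-fruit basis.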

Data set [18] relates to Fruit. Nature of the data set: Total drug residues in Citrus sinensis cvs. Salustiana (Salustiana oranges) fruit at 600 mg/L treated for 3 min at 50 degC postharvest measured after overnight incubation at 17 degC by GC analysis. The format is ADME. The settings on record: 0.05 h. An outline of the steps: as §4
The subject of data set [19] is Fruit. Nature of the data set: Drug residues in Citrus sinensis cvs. Valencia late (Valencia oranges) at 200 mg/L treated for 1 min at 50 degC postharvest measured immediately post-drug treatment by GC analysis. The class given is ADME. The procedure, abridged:
as §1

Take `c1ccc2[nH]c(-c3cscn3)nc2c1` [THIABENDAZOLE]: the Drug uptake was 0.89 mg/kg in data set [1]; 0.54 mg/kg in data set [5]; 0.69 mg/kg in [12]; 1.57 mg/kg in [15]; 1.31 mg/kg in [16]; 0.91 mg/kg in data set [17]. Also, the Drug uptake in data set [18] amounted to 1.6 mg/kg; in data set [19] it was 0.45 mg/kg. In addition, the Activity in data set [2] turned out to be 5%; in data set [3], 3.3%; in data set [4], 16.7%; in [6], 0%; in data set [7], 5.8%; in data set [8], 8.47%. For the same molecule, the Activity in data set [9] is 93.3%; in [10], 8.85%; in data set [11], 11.84%; in data set [13], 55.8%; in data set [14] it was 9.45%.

The record behind these values is ChEMBL document CHEMBL3045217, “Factors affecting the synergy of thiabendazole, sodium bicarbonate, and heat to control postharvest green mold of citrus fruit” (J Agric Food Chem, 2008).
